This note sets out measurements from ChEMBL document CHEMBL4428077, “Synthesis and Biological Evaluation of N-((1-(4-(Sulfonyl)piperazin-1-yl)cycloalkyl)methyl)benzamide Inhibitors of Glycine Transporter-1” (J Med Chem, 2016).

Calls of active or inactive are those of the source. The rule behind the calls is not given here.

A short description of series [1]: Intrinsic clearance in cynomolgus monkey. It counts as ADME, Macaca fascicularis.
A short description of series [2]: Intrinsic clearance in rat. It counts as ADME.
A further series addresses Cytochrome P450 2C9 (Homo sapiens, UniProt P11712). The experiment in a line: Inhibition of CYP2C9 (unknown origin). It counts as ADME.
The nature of series [3]: Protein binding in human plasma. It counts as ADME, cell-free. As to conditions: read-out: PPB (converted).
The nature of series [4]: Protein binding in rat plasma. As to conditions: read-out: PPB (converted). Type of series: ADME, cell-free.
A short description of series [5]: Cmax in Sprague-Dawley rat plasma at 10 mg/kg, po administered as single dose by LC-MS/MS analysis. Type of series: ADME, organism-based. Also noted: dose 10 mg/kg, route oral. The method in brief:
(§1)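 Single-dose PK in drug-naive adult male Sprague−Dawley rats, n = 3 per group: 3.1 μmol/kg IV in 5% DMSO/10% Solutol in saline (5 mL/kg), or 15.7 μmol/kg PO in 5% Solutol/10% Captisol in 25 mM PBS, pH adjusted to 2 with HCl. Plasma parameters reported as mean ± SD.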

A short description of series [6]: Tmax in Sprague-Dawley rat plasma at 10 mg/kg, po administered as single dose by LC-MS/MS analysis. Type of series: ADME, organism-based. The method in brief: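 Groups of three drug-naive adult male Sprague–Dawley rats, single dose: IV 3.1 μmol/kg in 5% DMSO/10% Solutol in saline (5 mL/kg), or PO 15.7 μmol/kg in 5% Solutol/10% Captisol in 25 mM PBS adjusted to pH 2 with HCl. Plasma concentration–time data give the parameters; mean ± SD.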

Series [7] can be described thus: Apparent terminal half life in cynomolgus monkey plasma at 1 mg/kg, iv or 5 mg/kg, po by LC-MS/MS analysis. Type of series: ADME, organism-based, Macaca fascicularis. Conditions: read-out: betat1/2(app) (converted). In short, it runs like this: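 Single-dose PK in female cynomolgus monkeys, n = 3 per group: 1.5 μmol/kg IV in 5% DMSO/10% Solutol in saline, pH 6.5 (2 mL/kg), or 7.8 μmol/kg PO in 5% Solutol in 20% Captisol, 25 mM PBS, pH 2 (5 mL/kg). Plasma parameters reported as mean ± SD.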

Series [8] is described as follows: AUClast in Sprague-Dawley rat plasma at 10 mg/kg, po or 2 mg/kg, iv administered as single dose measured up to 24 hrs post dose by LC-MS/MS analysis. It counts as ADME, organism-based. In short, it runs like this: as §1
Series [9] is described as follows: Ratio of drug level in Sprague-Dawley rat brain to plasma at 3 to 10 mg/kg, po measured 2 hrs post dose by LC-MS/MS analysis. Type of series: ADME, organism-based. As to conditions: read-out: BPR. The method in brief:
(§2)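 Drug-naive male Sprague–Dawley rats (n = 4–5/group) were dosed orally in 5% Solutol/10% Captisol in 25 mM PBS, pH 2, and euthanized by CO2 2 h post-dose. CSF (50–100 μL) was taken from the cisterna magna, and brain and plasma were collected; drug was measured in each matrix. Quantitation limit 1.0 ng/mL.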

Series [10] in a line: Ratio of drug level in CSF to unbound plasma concentration in Sprague-Dawley rat at 3 to 10 mg/kg, po measured 2 hrs post dose by LC-MS/MS analysis. It counts as ADME, organism-based. As to conditions: in vivo. In short, it runs like this:
as §2

Series [11] relates to Cynomolgus monkey. The experiment in a line: In vivo inhibition of glycine transporter-1 in cynomolgus monkey assessed as CSF glycine level at 10 mg/kg, po measured up to 24 hrs post dose by LC-MS/MS analysis relative to control. Type of series: functional, Macaca fascicularis. The arrangement: scale not given: the % may be the effect or the level left. The method in brief: (§3)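 Cynomolgus monkeys, n = 3 per group, given oral doses of 0.4, 1.5, 4.7 or 15.7 μmol/kg. Vehicle was 5% Solutol / 20% Captisol in 25 mM PBS, pH 2. CSF (about 0.30 mL) was drawn through subcutaneous ports with a sterile Huber needle predose and at 0.5, 1, 2, 3, 4, 8, 12 and 24 h. Matched blood was taken at each time. Mean ± SD.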

In series [12] the test system is Cynomolgus monkey. The experiment in a line: In vivo inhibition of glycine transporter-1 in po dosed cynomolgus monkey assessed as increase in CSF glycine level measured up to 24 hrs post dose by LC-MS/MS analysis. Type of series: functional, Macaca fascicularis. In short, it runs like this:
as §3

Series [13] in a line: Drug level in cynomolgus monkey plasma at 3 mg/kg, po measured at 3 hrs post dose by LC-MS/MS analysis. It counts as ADME, organism-based, Macaca fascicularis.
Series [14] is described as follows: Drug level in cynomolgus monkey plasma at 3 mg/kg, po measured at 8 hrs post dose by LC-MS/MS analysis. It counts as ADME, organism-based, Macaca fascicularis.
A short description of series [15]: Drug level in cynomolgus monkey plasma at 10 mg/kg, po measured at 24 hrs post dose by LC-MS/MS analysis. Type of series: ADME, organism-based, Macaca fascicularis.
A short description of series [16]: Drug level in cynomolgus monkey CSF at 10 mg/kg, po measured at 2 hrs post dose by LC-MS/MS analysis. Type of series: ADME, organism-based, Macaca fascicularis, Cerebrospinal fluid. As to conditions: read-out: Drug uptake. In short, it runs like this: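 Cynomolgus monkeys (n = 3/group) fitted with subcutaneous CSF ports were dosed orally at 0.4−15.7 μmol/kg in 5% Solutol plus 20% Captisol in 25 mM PBS, pH 2. CSF (about 0.30 mL) and blood were sampled predose and at 0.5, 1, 2, 3, 4, 8, 12 and 24 h. Quantitation limit 1.0 ng/mL; mean ± SD.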

Series [17] can be described thus: Drug level in Sprague-Dawley rat brain at 30 mg/kg, po measured 2 hrs post dose by LC-MS/MS analysis. It counts as ADME, organism-based. Conditions: read-out: Drug uptake. The method in brief: (§4)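 Drug-naive Sprague−Dawley rats (n = 4−5/group) were dosed orally once in 5% Solutol plus 20% Captisol in 25 mM PBS, pH 2, and euthanized 2 h later by CO₂. CSF was drawn from the cisterna magna. Drug was measured in CSF, brain and plasma; data as mean ± SEM.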

Series [18] can be described thus: Drug level in Sprague-Dawley rat brain at 100 mg/kg, po measured 2 hrs post dose by LC-MS/MS analysis. It counts as ADME, organism-based. As to conditions: read-out: Drug uptake. In short, it runs like this: as §4
Series [19] is described as follows: Drug level in Sprague-Dawley rat plasma at 30 mg/kg, po measured 2 hrs post dose by LC-MS/MS analysis. Type of series: ADME, organism-based. The method in brief:
as §4

Series [20] is described as follows: Drug level in Sprague-Dawley rat CSF at 10 mg/kg, po qd for 5 days measured 2 hrs post last dose by LC-MS/MS analysis. As to conditions: read-out: Drug uptake. It counts as ADME, organism-based, Cerebrospinal fluid. The method in brief:
(§5)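 Drug-naive Sprague−Dawley rats (n = 5/group) were dosed orally once daily for 5 days in 5% Solutol plus 20% Captisol in 25 mM PBS, pH 2, and sacrificed 2 h after the last dose. Drug was measured in CSF, brain and plasma; mean ± SEM.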

Series [21] is described as follows: Drug level in Sprague-Dawley rat brain at 1 mg/kg, po qd for 5 days measured 2 hrs post last dose by LC-MS/MS analysis. Type of series: ADME, organism-based. As to conditions: read-out: Drug uptake. The method in brief: as §5
Series [22] is described as follows: Drug level in Sprague-Dawley rat plasma at 3 mg/kg, po qd for 5 days measured 2 hrs post last dose by LC-MS/MS analysis. Type of series: ADME, organism-based. The method in brief:
as §5

Series [23] in a line: Drug level in Sprague-Dawley rat plasma at 10 mg/kg, po qd for 5 days measured 2 hrs post last dose by LC-MS/MS analysis. It counts as ADME, organism-based. In short, it runs like this:
as §5

The subject of another series is Rattus norvegicus. The experiment in a line: In vivo inhibition of glycine transporter-1 in Sprague-Dawley rat assessed as increase in CSF glycine level at 1 to 10 mg/kg, po qd for 5 days. It counts as functional, organism-based. In short, it runs like this: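 Drug-naive Sprague-Dawley rats, n = 5 per group, dosed orally once daily for 5 days with vehicle or 1.6, 4.8 or 16.1 μmol/kg. Vehicle was 5% Solutol / 20% Captisol in 25 mM PBS, pH 2. Killed 2 h or 48 h after the last dose. CSF glycine was expressed as % of vehicle control (vehicle 2 h post last dose), mean ± SEM. Two-way ANOVA with Tukey test.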

Chain of Cytochrome P450 2C9 (P11712 whole entry): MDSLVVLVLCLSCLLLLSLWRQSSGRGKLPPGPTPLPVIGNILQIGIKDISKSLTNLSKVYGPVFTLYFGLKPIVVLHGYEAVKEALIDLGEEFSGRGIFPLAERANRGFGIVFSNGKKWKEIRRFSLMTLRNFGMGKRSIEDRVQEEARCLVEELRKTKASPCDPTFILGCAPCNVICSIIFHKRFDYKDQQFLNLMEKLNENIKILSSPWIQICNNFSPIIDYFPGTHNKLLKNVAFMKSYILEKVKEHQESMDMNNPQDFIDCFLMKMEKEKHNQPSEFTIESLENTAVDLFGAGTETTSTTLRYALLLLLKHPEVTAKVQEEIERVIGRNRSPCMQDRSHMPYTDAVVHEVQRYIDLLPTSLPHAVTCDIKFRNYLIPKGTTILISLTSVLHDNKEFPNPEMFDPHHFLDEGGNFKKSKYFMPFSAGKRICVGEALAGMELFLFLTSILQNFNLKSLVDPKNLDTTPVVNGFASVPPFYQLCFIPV

Usually IC50 stands for the concentration that inhibits the measured activity by half. By Cmax is commonly meant the peak of the concentration-time curve. The Tmax is the time at which the peak concentration occurs. One may read the AUC(0-t) as exposure summed from dosing to a finite time, without extrapolation to infinity. In the case of `CC(NC(=O)c1ccc(C(F)(F)F)cc1Cl)C1(N2CCN(S(=O)(=O)c3cn(C)nn3)CC2)CCC(F)(F)CC1.Cl` (single isomer, unassigned; (+)), the results for the CL in [1] and in series [2] were 12 microL/ml/min and 6 microL/ml/min, respectively. For the same compound, the concentration for half-maximal inhibition (IC50) against Cytochrome P450 2C9 was greater than 7.2 µM. In addition, the fraction unbound in [3] was 0.12; in series [4] it was 0.13. In [5], the Cmax was determined as 352 ng/mL. In addition, the time to peak (Tmax) in series [6] is 2.67 h. In addition, the half-life in series [7] was 6.27 h. The compound further had an AUC(0-t) at 24 h in [8] of 1960 ng·h/mL. In [9], the Kp at 2 h was in the range of 0.1 to 0.2. Also, in series [10], the Ratio is recorded as greater than 0.1. The Activity with Cynomolgus monkey [11] was greater than 300%. Further, the ED200 in the series on Cynomolgus monkey [12] is 4.7 to 15.7 µmol/kg. In [13], this compound showed a concentration at 3 h of 5.7 ng/mL. This compound also displayed a concentration at 8 h in [14] of 2 ng/mL. In addition, the concentration at 24 h in series [15] is 10.3 ng/mL. For the same compound, the concentration at 2 h in series [16] is 11.3 ng/mL.
Turning to `Cl.Cn1cc(S(=O)(=O)N2CCN(C3(CNC(=O)c4ccc(C(F)(F)F)cc4Cl)CCC(F)(F)CC3)CC2)nn1`, the concentration at 2 h came to 66.8 nM in [17]; 46.3 nM in series [18]; 490 nM in series [19]; 1.9 nM in [20]; 21 nM in series [21]; 122 nM in [22]. Further, in series [23], the concentration at 2 h turned out to be 237 nM. For the same compound, the inhibition result in the series with Rattus norvegicus was “Active”.
